Rows were chosen to be rich in hits. Some 3.1% of all compounds tested hit in one or more screens of this group.
GPR7 antag: blocks human GPR7 receptor signaling. P48145. GPR7-expressing cells, fluorescence antagonist assay. inhibition, % at 4.4 µM. actives 1.1% (n = 290,000); in the data active = inhibition above about 16%, passing the limit was not always enough;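 also: cells stimulated with the agonist NPW; 0% = agonist with vehicle and 100% = vehicle without agonist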
Target sequence (P48145 whole entry, looked up): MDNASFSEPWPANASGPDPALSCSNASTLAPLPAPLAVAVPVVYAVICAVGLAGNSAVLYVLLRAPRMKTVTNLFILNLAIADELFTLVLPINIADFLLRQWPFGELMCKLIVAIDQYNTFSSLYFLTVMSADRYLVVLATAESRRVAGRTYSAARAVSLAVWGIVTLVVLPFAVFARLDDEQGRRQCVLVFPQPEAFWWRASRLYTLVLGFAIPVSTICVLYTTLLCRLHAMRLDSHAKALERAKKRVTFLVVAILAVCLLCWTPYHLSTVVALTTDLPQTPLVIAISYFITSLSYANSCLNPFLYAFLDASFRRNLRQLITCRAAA
CHO parental Ca: counter-screen: ATP calcium response change in parental CHO cells. AID 463079. inhibition, % at 5.6 µM. actives 0.63% (n = 330,000). parental CHO-K1, ATP-induced calcium, Fluo-8 fluorescence;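 active = inhibition above that plate's mean sample inhibition plus 3 SD, cut at about 26% in these data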;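 also: 0% = ATP-challenged DMSO wells and 100% = DMSO wells without ATP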
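Test system: untransfected parental CHO cell line; also added: ATP stimulus; dosing: 5.6 µM, single dose; signal: calcium-sensitive Fluo-8 fluorescence; measure: percent inhibition of ATP-evoked calcium rise, normalized to controls; benchmarks: low control ATP plus DMSO, high control DMSO only; replication: one well per compound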
GalR3 antagonist: antagonists of human GalR3; O60755; HEK293 GalR3-CNG cAMP membrane potential fluorescence; galR3 body fused to GalR1 C-terminus; inhibition, % at 3 µM; actives 0.44% (n = 360,000); AID 651719;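 active = inhibition above the screen-wide average plus 3 SD, cut at about 13% in these data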;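 also: forskolin and galanin both at EC90 stimulate the cells; cAMP rise reported by CNG channel membrane potential dye signal; 0% = forskolin plus galanin with DMSO and 100% = forskolin alone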
OX1R antag-1: OX1R (human) antagonism | inhibition, % at 6.6 µM | OX1R-expressing cells, FRET antagonist read-out | O43613 | AID 485270 | actives 1.8% (n = 330,000); in the data active = inhibition mostly above about 38%, no sharp cut-off; inactive = mostly below about 40%;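 also: 0% = agonist challenge alone and 100% = reference antagonist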
OX1R antag-2: human HCRTR1 antagonism; O43613; CHO/OX1R cells, Fluo-8 calcium fluorescence, orexin A; inhibition, % at 5 µM; actives 0.43% (n = 330,000);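 active = inhibition above its plate's threshold, mean inhibition of all tested compounds on the plate plus 3 SD, cut at about 37% in these data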;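 also: 0% = orexin A challenge wells and 100% = SB-334867-A antagonist wells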
OX1R HTRF confirm: OX1R (human) antagonism, HTRF confirmed; actives 49% (n = 1,800); inhibition, % at 6.6 µM; shares compounds with OX1R antag-1; OX1R-expressing cells, HTRF antagonist assay; in the data active = inhibition above about 55%;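 also: CHO cells expressing OX1R stimulated with orexin A at about EC80; 0% = agonist challenge alone and 100% = reference antagonist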
CHO-K1 HTRF: signal in parental CHO-K1 cells, OX1R antagonist counter-screen. inhibition, % at 6.6 µM. actives 48% (n = 1,800). HTRF counterscreen. AID 493232. shares compounds with OX1R antag-1; in the data active = inhibition above about 17%;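 also: 0% = agonist challenge with vehicle and 100% = vehicle alone without agonist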
* = called active by the depositor; nt = not tested or not shown.

SMILES	GPR7 antag	CHO parental Ca	GalR3 antagonist	OX1R antag-1	OX1R antag-2	OX1R HTRF confirm	CHO-K1 HTRF
Cc1cc(Cl)cc(C)c1OCCNCc1ccccc1	20	-11	-13	11	-29	nt	nt
CCOc1ccccc1-n1c(=O)c2ccccc2c2ccccc2c1=O	-9	-21	-5	10	-13	nt	nt
N#Cc1cccc(C=C(C(=O)c2ccccc2)c2ccccc2)c1	nt	nt	-8	nt	nt	nt	nt
NC(=O)c1ccccc1NC(=O)c1ccccc1Cl	-3	-10	-5	5	-16	nt	nt
CC(C)N(C(=O)Cn1cnc2cc([N+](=O)[O-])ccc2c1=O)C(C)C	15	-10	nt	141*	-12	44	93*
Cc1cc(OCC(=O)NCCc2ccc(S(N)(=O)=O)cc2)c2c(C)c(C)c(=O)oc2c1	-4	-15	-3	2	-2	nt	nt
O=C1C2=C(c3ccccc31)[N+](=O)C1CCCCC1N2[O-] (centres undefined)	-2	-2	-5	112*	-11	45	44*
CCN(CC)c1ccc(N=Nc2ncn[nH]2)cc1	-10	-1	-1	139*	-20	35	56*
Cn1c(N)c(C(=O)COC(=O)Cc2cccc(C(F)(F)F)c2)c(=O)n(C)c1=O	nt	8	-7	6	3	nt	nt
COc1ccccc1NC(=O)CS(=O)(=O)c1cccc2nsnc12	-7	-2	-3	100*	-24	36	37*
O=[N+]([O-])c1cnc(Nc2ccc(Cl)cn2)c([N+](=O)[O-])c1	-9	-3	-4	97*	-5	48	45*
N=c1c(C(=O)NC2CCCC2)cc2c(=O)n3ccccc3nc2n1CCN1CCOCC1	-6	-8	-2	102*	-7	35	43*
Cc1ccc(NC(=O)c2cc(S(=O)(=O)N3CCCC3)c[nH]2)c(C)c1	2	3	2	8	-6	nt	nt
CN(C)C(CNC(=O)c1cc2ccccc2oc1=O)c1ccccc1 (centres undefined)	1	-7	-7	92*	-37	35	43*
COCCCn1c(=N)c(C(=O)NCC2CCCO2)cc2c(=O)n3ccccc3nc21 (centres undefined)	-2	-18	-3	93*	-12	48	65*
CCN1CCN(c2ccc([N+](=O)[O-])cc2S(=O)(=O)N2CCOCC2)CC1	-6	-11	8	145*	-9	36	44*
COc1cccc(-c2ccc(-c3noc(-c4ccccc4F)n3)c(OC)n2)c1	-2	-9	-6	9	-21	nt	nt
COC(=O)C1=C(C)N(Cc2ccc(C(F)(F)F)cc2)C(=NCc2ccccc2C(F)(F)F)NC1c1cccc(Cl)c1 (centres undefined)	nt	nt	-1	nt	nt	nt	nt
C=C(C)COc1ccc(-c2[nH]ncc2Oc2ccccc2OCC)c(O)c1	-3	-8	-2	25	5	nt	nt
Cc1ccc(S(=O)(=O)Nc2ccc(C(=O)Nc3ccncc3)cc2)cc1	5	-5	-4	24	-2	nt	nt
COc1cccc(-c2nn(C)c3sc(C(=O)N4CCN(c5ccccn5)CC4)cc23)c1	-3	0	nt	78*	8	50	4
Cc1cc(C)cc(NC(=O)NC(C)C2CCCO2)c1 (centres undefined)	3	-9	-5	37	7	nt	nt
CCn1c(=O)cc(OCC(=O)Nc2ccc(OC)c(OC)c2)c2ccccc21	-4	-6	-6	82*	-11	21	4
CCOC(=O)c1sc(NC(=O)CSc2nc(C)cc(C)n2)c(C#N)c1C	-3	-10	-3	11	-11	nt	nt
C[C@H](CO)N1C[C@H](C)[C@@H](CN(C)S(=O)(=O)c2ccccc2)Oc2c(NS(=O)(=O)c3ccccc3)cccc2C1=O	nt	-24	-1	6	-25	nt	nt
CCN(CC)c1ccc(/C=N/NC(=O)c2c(Cl)cnn2C)c(O)c1	-18	-9	-1	77*	20	66*	12
COc1ccc(N=Nc2nc3cc(Br)c(Br)cc3n2C)c(OC)c1	-4	11	10	84*	27	88*	19*
CC(=O)NC1=C(Nc2ccc(N(C)C)cc2)C(=O)c2ccccc2C1=O	-14	-10	-7	120*	-13	66*	92*
O=C(NC1CCCCC1)c1sc(=S)n2c1[nH]c(=O)c1ccccc12	-5	-3	-4	82*	-17	56*	10

Screens as filed in PubChem.
